Source: ChEMBL document CHEMBL2413075, “Structure activity relationship study of benzo[d]thiazol-2(3H)one based σ receptor ligands” (Bioorg Med Chem Lett, 2013)

Experiments:
[1] = Displacement of [3H]DTG from sigma 2 receptor in rat liver membranes; type: cell membranes, Membrane
Method in brief: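 Rat liver membranes in a 96-well high-throughput format. Sigma-2 sites labeled with 5 nM [3H]DTG, with 300 nM (+)-pentazocine present to mask sigma-1. Nonspecific binding defined with 10 μM haloperidol. Ki values derived from displacement.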

[2] = target: Sigma non-opioid intracellular receptor 1 (Rattus norvegicus, UniProt Q9R0C9); assay: Displacement of [3H](+)-pentazocine from sigma 1 receptor in rat liver membranes; type: cell membranes, Membrane
Method in brief: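 Rat liver membranes in a 96-well high-throughput format. Sigma-1 sites labeled with 5 nM [3H](+)-pentazocine. Nonspecific binding defined with 10 μM haloperidol. Ki values derived from displacement.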

Rattus norvegicus = species: Rattus norvegicus; assay: Selectivity ratio of Ki for sigma 2 receptor in rat liver membranes to Ki for sigma 1 receptor in rat liver membranes; type: cell membranes; details: Membrane
[3] = Binding affinity to sigma 2 receptor in guinea pig brain membranes; type: cell membranes, Cavia porcellus, Membrane
Cavia porcellus = species: Cavia porcellus; assay: Selectivity ratio of Ki for sigma 2 receptor in guinea pig brain membranes to Ki for sigma 1 receptor in guinea pig brain membranes; type: cell membranes

Sigma non-opioid intracellular receptor 1, sequence (Q9R0C9 whole entry): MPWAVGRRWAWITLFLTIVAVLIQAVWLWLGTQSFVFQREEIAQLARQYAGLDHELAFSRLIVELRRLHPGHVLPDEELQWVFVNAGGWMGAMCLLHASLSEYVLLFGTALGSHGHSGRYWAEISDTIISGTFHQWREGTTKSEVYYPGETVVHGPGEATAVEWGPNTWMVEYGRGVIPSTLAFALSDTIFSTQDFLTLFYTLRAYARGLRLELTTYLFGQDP

Ki [1] [nM] | Ki [2] [nM] | Ratio Ki (Rattus norvegicus) | SMILES | Ki [3] [nM] | Ratio Ki (Cavia porcellus)
1.1 | 10.4 | 0.1 | CCC(=O)c1ccc2c(c1)sc(=O)n2CCCCCCN1CCCCCC1 | – | –
30.3 | 10.3 | 3 | CCC(=O)c1ccc2c(c1)sc(=O)n2CCCCN1CCCCCC1 | – | –
2.3 | 10.8 | 0.2 | CCCC(=O)c1ccc2c(c1)sc(=O)n2CCCCCCN1CCCCCC1 | – | –
4.3 | 6.1 | 0.7 | CCCc1ccc2c(c1)sc(=O)n2CCCCN1CCCCCC1 | – | –
2.3 | 6.3 | 0.4 | CCCc1ccc2c(c1)sc(=O)n2CCCCCCN1CCCCCC1 | – | –
8.3 | 12.2 | 0.7 | CCC(=O)c1ccc2c(c1)sc(=O)n2CCCCCN1CCCCCC1 | – | –
2180 | 4.5 | 484 | CCC(=O)c1ccc2c(c1)sc(=O)n2CCN1CCCCCC1 | – | –
5.7 | 16.3 | 0.4 | CCCC(=O)c1ccc2c(c1)sc(=O)n2CCCCCN1CCCCCC1 | – | –
21.6 | 4.8 | 4.5 | CCCC(=O)c1ccc2c(c1)sc(=O)n2CCCCN1CCCCCC1 | – | –
104 | 2.6 | 39 | CCCC(=O)c1ccc2c(c1)sc(=O)n2CCCN1CCCCCC1 | – | –
4.4 | 1.9 | 2.4 | CCCCc1ccc2c(c1)sc(=O)n2CCCCN1CCCCCC1 | – | –
4.1 | 12 | 0.3 | CCCCc1ccc2c(c1)sc(=O)n2CCCCCCN1CCCCCC1 | – | –
1.6 | 4.6 | 0.3 | CCCc1ccc2c(c1)sc(=O)n2CCCCCN1CCCCCC1 | – | –
305 | 3.7 | 83 | CCC(=O)c1ccc2c(c1)sc(=O)n2CCCN1CCCCCC1 | – | –
4790 | 116 | 41 | CCC(=O)c1ccc2c(c1)sc(=O)n2CCN1CCCC1 | – | –

Second part, the compound before the results:

SMILES | Ki [1] [nM] | Ki [2] [nM] | Ratio Ki (Rattus norvegicus) | Ki [3] [nM] | Ratio Ki (Cavia porcellus)
O=c1sc2cc(CCCF)ccc2n1CCN1CCCCCC1 | – | – | 486 | – | –
CCCCc1ccc2c(c1)sc(=O)n2CCCN1CCCCCC1 | 15.3 | 2.2 | 7 | – | –
CCCc1ccc2c(c1)sc(=O)n2CCN1CCCCCC1 | 270 | 1.6 | 169 | > 1000 | > 1000
O=c1sc2ccccc2n1CCCCCN1CCCCCC1 | 2.5 | 7 | 0.4 | – | –
CCCc1ccc2c(c1)sc(=O)n2CCCN1CCCCCC1 | 17.2 | 1.4 | 13 | – | –
O=c1sc2ccccc2n1CCCCN1CCCCCC1 | 101 | 3.2 | 31 | – | –
O=c1sc2ccccc2n1CCN1CCCC1 | 8260 | 578 | 14 | – | –
O=c1sc2ccccc2n1CCCN1CCCCCC1 | 177 | 4.1 | 43 | – | –
O=c1sc2ccccc2n1CCN1CCCCCCC1 | 716 | 9.7 | 74 | – | –
O=c1sc2ccccc2n1CCCCCCN1CCCCCC1 | 2.4 | 7.5 | 0.3 | – | –
